Laboratory results taken from ChEMBL document CHEMBL3813673, “Bistacrine derivatives as new potent antimalarials” (Bioorg Med Chem, 2016).

What was measured:
[1] = Selectivity index, ratio of IC50 for mouse J774.1 cells to IC50 for chloroquine-sensitive ring-stage Plasmodium falciparum 3D7; type: toxicity; conditions: read-out: Ratio IC50
[2] = Cytotoxicity against mouse J774.1 cells after 24 hrs by AlamarBlue based cytotoxicity assay; type: cell-based; conditions: J774.1, 24 h
Summary of the method: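 Compounds dissolved in DMSO and serially diluted. Cells incubated with them at 37 °C, 5% CO2 for 24 h. AlamarBlue solution then added and plates incubated for a further 24 and 48 h.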

Plasmodium falciparum [3] = assay: Antimalarial activity against chloroquine-sensitive ring-stage Plasmodium falciparum 3D7 assessed as parasite viability after 72 hrs by malstat assay; type: functional, organism-based; conditions: 3D7, 72 h
Summary of the method: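 P. falciparum 3D7: synchronized ring stages plated at 1% parasitemia with compounds dissolved in DMSO; 0.5% DMSO as negative control. Cultured in triplicate for 72 h, then viability read by Malstat assay (parasite lactate dehydrogenase activity). Each compound tested twice; IC50 and standard deviation calculated.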

[4] = Selectivity index, ratio of IC50 for mouse J774.1 cells to IC50 for ring-stage Plasmodium falciparum Dd2; type: toxicity; conditions: read-out: Ratio IC50
Plasmodium falciparum [5] = assay: Antimalarial activity against chloroquine-resistant Plasmodium falciparum Dd2 assessed as parasite viability after 72 hrs by malstat assay; type: functional, organism-based; conditions: Dd2, 72 h
[6] = Reversible inhibition of recombinant Plasmodium falciparum falcipain 2 assessed as hydrolysis of Cbz-Phe-Arg-AMC measured after 10 mins by spectrofluorometric method
Summary of the method: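 Substrate added to buffer containing falcipain-2 and a range of inhibitor concentrations. Fluorescence (ex 380, em 460 nm) followed over 10 min, in duplicate. Slopes (ΔF/min) of the progress curves plotted against inhibitor concentration; IC50 obtained by nonlinear regression.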

Plasmodium falciparum [7] = assay: Inhibition of recombinant Plasmodium falciparum falcipain 2 assessed as hydrolysis of Cbz-Phe-Arg-AMC measured after 5 mins at 20 uM by spectrofluorometric method
Summary of the method: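 Recombinant falcipain-2 with Cbz-Phe-Arg-AMC substrate in 50 mM sodium acetate, pH 5.5, with 5 mM EDTA and 200 mM NaCl. Released AMC read by fluorescence (ex 380 nm, em 460 nm). Single-concentration screen; compounds giving over 35% inhibition went on to kinetic assays. Run twice.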

[8] = Inhibition of beta-hematin formation; type: physicochemical
Summary of the method: (§1)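 Heme–pyridine complex absorbance, which obeys Lambert–Beer's law, used to quantify free heme in heme/hemozoin mixtures and so judge inhibition of β-hematin formation. Chloroquine served as positive control and DMSO as negative control.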

[9] = Inhibition of beta-hematin formation in acetate solution at pH 4.5 measured after 60 mins by pyridine-based spectrophotometric assay; type: physicochemical; summary of the method: as §1

CC1CCc2nc3cc(Cl)ccc3c(NCCCCCCNc3c4c(nc5cc(Cl)ccc35)CCC(C)C4)c2C1 (stereo unspecified)
selectivity ratio [1]: 260 | IC50 [2]: 7.8 µM | IC50 (Plasmodium falciparum [3]): 0.03 µM

c1ccc2c(NCCCCCNc3c4c(nc5ccccc35)CCCC4)c3c(nc2c1)CCCC3
selectivity ratio [4]: 3.27 | selectivity ratio [1]: 2.86 | IC50 (Plasmodium falciparum [5]): 0.55 µM | IC50 [2]: 1.8 µM | IC50 (Plasmodium falciparum [3]): 0.63 µM

Nc1c2c(nc3ccc([N+](=O)[O-])cc13)CCCC2
IC50 [2]: 44.6 µM | IC50 (Plasmodium falciparum [3]): 3.23 µM

Cc1ccc2nc3c(c(N)c2c1)CCCC3
IC50 [2]: 44.3 µM | IC50 (Plasmodium falciparum [3]): 2.04 µM

CCCC1CCc2nc3ccc(Cl)cc3c(N)c2C1 (stereo unspecified)
IC50 [2]: 8.4 µM | IC50 (Plasmodium falciparum [3]): 0.21 µM

c1ccc2c(NCCCCCCCNc3c4c(nc5ccccc35)CCCC4)c3c(nc2c1)CCCC3
selectivity ratio [4]: 8.64 | selectivity ratio [1]: 27.1 | IC50 (Plasmodium falciparum [5]): 0.22 µM | IC50 [2]: 1.9 µM | IC50 (Plasmodium falciparum [3]): 0.07 µM

COc1ccc2nc3c(c(NCCCCCCCCCNc4c5c(nc6ccc(OC)cc46)CCCC5)c2c1)CCCC3
selectivity ratio [1]: 15 | IC50 [6]: 14.9 µM | IC50 (Plasmodium falciparum [5]): 0.16 µM | inhibition (Plasmodium falciparum [7]): 62.2% | IC50 [2]: 1.7 µM | IC50 (Plasmodium falciparum [3]): 0.11 µM

c1ccc2c(NCCCCCCCCCCNc3c4c(nc5ccccc35)CCCC4)c3c(nc2c1)CCCC3
selectivity ratio [4]: 12.9 | selectivity ratio [1]: 16.4 | IC50 (Plasmodium falciparum [5]): 0.14 µM | IC50 [2]: 1.8 µM | IC50 (Plasmodium falciparum [3]): 0.11 µM

CCN(CC)CCCC(C)Nc1ccnc2cc(Cl)ccc12 (stereo unspecified) [CHLOROQUINE]
IC50 [8]: 3.01 equiv | IC50 [9]: 1.91 equiv | IC50 [2]: 18.4 µM

CC1CCc2c(nc3cc(Cl)ccc3c2NCCCCCCNc2c3c(nc4cc(Cl)ccc24)CC(C)CC3)C1 (stereo unspecified)
selectivity ratio [1]: 30 | IC50 [2]: 1.5 µM | IC50 (Plasmodium falciparum [3]): 0.05 µM

CC1CCc2c(nc3ccc([N+](=O)[O-])cc3c2NCCCCCCNc2c3c(nc4ccc([N+](=O)[O-])cc24)CC(C)CC3)C1 (stereo unspecified)
selectivity ratio [1]: 1250 | IC50 [6]: 5.2 µM | inhibition (Plasmodium falciparum [7]): 56.7% | IC50 [2]: 25 µM | IC50 (Plasmodium falciparum [3]): 0.02 µM

Nc1c2c(nc3ccc(Cl)cc13)CCCC2
IC50 [2]: 43.2 µM | IC50 (Plasmodium falciparum [3]): 4.02 µM

CC1(C)CCc2c(nc3cc(Cl)ccc3c2NCCCCCCNc2c3c(nc4cc(Cl)ccc24)CC(C)(C)CC3)C1
selectivity ratio [1]: 50 | IC50 [2]: 1.5 µM | IC50 (Plasmodium falciparum [3]): 0.03 µM

CC1(C)CCc2c(nc3ccccc3c2NCCCCCCNc2c3c(nc4ccccc24)CC(C)(C)CC3)C1
selectivity ratio [1]: 60 | IC50 [2]: 1.8 µM | IC50 (Plasmodium falciparum [3]): 0.03 µM

CCOC1CCc2nc3cc(Cl)ccc3c(NCCCCCCCCCNc3c4c(nc5cc(Cl)ccc35)CCC(OCC)C4)c2C1 (stereo unspecified)
selectivity ratio [1]: 9 | IC50 (Plasmodium falciparum [5]): 0.16 µM | inhibition (Plasmodium falciparum [7]): 25% | IC50 [2]: 1.74 µM | IC50 (Plasmodium falciparum [3]): 0.2 µM

Nc1c2c(nc3ccccc13)CCCC2 [TACRINE]
IC50 [2]: > 100 µM | IC50 (Plasmodium falciparum [3]): 12.5 µM

c1ccc2c(NCCCCCCNc3c4c(nc5ccccc35)CCCC4)c3c(nc2c1)CCCC3
selectivity ratio [1]: 29.7 | IC50 [2]: 2.97 µM | IC50 (Plasmodium falciparum [3]): 0.1 µM

CC1(C)CCc2c(nc3ccc([N+](=O)[O-])cc3c2NCCCCCCNc2c3c(nc4ccc([N+](=O)[O-])cc24)CC(C)(C)CC3)C1
selectivity ratio [1]: 198 | IC50 [2]: 7.9 µM | IC50 (Plasmodium falciparum [3]): 0.04 µM

Clc1ccc2c(NCCCCCCNc3c4c(nc5cc(Cl)ccc35)CCCC4)c3c(nc2c1)CCCC3
selectivity ratio [1]: 90 | IC50 [6]: 17.3 µM | inhibition (Plasmodium falciparum [7]): 36.9% | IC50 [2]: 1.8 µM | IC50 (Plasmodium falciparum [3]): 0.02 µM

c1ccc2c(NCCCCCCCCNc3c4c(nc5ccccc35)CCCC4)c3c(nc2c1)CCCC3
selectivity ratio [4]: 6.33 | selectivity ratio [1]: 17.3 | IC50 [6]: 17.1 µM | IC50 (Plasmodium falciparum [5]): 0.3 µM | inhibition (Plasmodium falciparum [7]): 34.4% | IC50 [2]: 1.9 µM | IC50 (Plasmodium falciparum [3]): 0.11 µM

CCCC1CCc2nc3ccccc3c(N)c2C1 (stereo unspecified)
IC50 [2]: 43 µM | IC50 (Plasmodium falciparum [3]): 1.52 µM
